Measurements published in ChEMBL document CHEMBL5724801, “EUbOPEN Chemogenomics Library - Multiplex” (2024).
Where “and” joins values, the source holds several entries; their conditions need not be identical. Identical values can stand only once.

Tests used:
Format in all cases: toxicity, cell-based
[1] = system: Fibroblast; assay: Multiplex assay against human fibroblast
Procedure, shortened: (§1)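 Live cells were stained at seeding with Hoechst33342, BioTracker Green Microtubule Cytoskeleton Dye, MitoTracker Red and Annexin V Alexa Fluor 680. Following compound addition, they were imaged on a CQ1 microscope at 37°C and 5% CO2 and gated by CellPathfinder machine learning into Hoechst high-intensity objects or normal cells, with normal cells split into healthy, pyknosed or fragmented nuclei and pyknosed cells into mitotic or apoptotic. Tubulin, mitochondrial-mass and membrane-permeability phenotypes are per cents of healthy-nucleus cells.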

[2] = system: U2OS; assay: Multiplex assay against U2OS; conditions: human; procedure, shortened: as §1
[3] = system: HEK-293T; assay: Multiplex assay against HEK293T; conditions: human; procedure, shortened: as §1
[4] = 12 h, 1 µM, compound concentration 1 uM
[5] = 12 h, 10 µM, compound concentration 10 uM
[6] = 24 h, 1 µM, compound concentration 1 uM
[7] = 24 h, 10 µM, compound concentration 10 uM
[8] = 48 h, 1 µM, compound concentration 1 uM
[9] = 48 h, 10 µM, compound concentration 10 uM

SMILES: CC(C)C[C@H](CO)Nc1nc(S[C@@H](C)c2ccccc2)nc2nc(N)sc12 [AZD-8797]
- Population Apoptotic (%) [1, 4]: 25% and 31%
- Population Fragmented Nuclei (%) [1, 4]: 23% and 22%
- Population Healthy Nuclei (%) [1, 4]: 62% and 55%
- Population Hoechst High Intensity Objects (%) [1, 4]: 1% and 4%
- Population Mitochondria Different-Phenotype (%) [1, 4]: 3% and 6%
- Population Mitotic Cells (%) [1, 4]: 75% and 68%
- Population Normal (%) [1, 4]: 98% and 95%
- Population Pyknosed Nuclei (%) [1, 4]: 13% and 21%
- Population Tubulin-Different-Phenotype (%) [1, 4]: 23% and 46%
- Total Cell Count [1, 4]: 146 and 92
- Population Apoptotic (%) [1, 5]: 38% and 36%
- Population Fragmented Nuclei (%) [1, 5]: 18% and 36%
- Population Healthy Nuclei (%) [1, 5]: 64% and 41%
- Population Hoechst High Intensity Objects (%) [1, 5]: 3% and 5%
- Population Membrane Permeable-Phenotype (%) [1, 5]: 0% and 10%
- Population Mitotic Cells (%) [1, 5]: 61% and 64%
- Population Normal (%) [1, 5]: 96% and 94%
- Population Pyknosed Nuclei (%) [1, 5]: 17% and 21%
- Population Tubulin-Different-Phenotype (%) [1, 5]: 46% and 66%
- Total Cell Count [1, 5]: 156 and 122
- Population Apoptotic (%) [1, 6]: 44% and 31%
- Population Fragmented Nuclei (%) [1, 6]: 15% and 29%
- Population Healthy Nuclei (%) [1, 6]: 69% and 54%
- Population Hoechst High Intensity Objects (%) [1, 6]: 1% and 0%
- Population Mitochondria Different-Phenotype (%) [1, 6]: 1% and 3%
- Population Mitotic Cells (%) [1, 6]: 55% and 68%
- Population Normal (%) [1, 6]: 98% and 99%
- Population Pyknosed Nuclei (%) [1, 6]: 14% and 15%
- Population Tubulin-Different-Phenotype (%) [1, 6]: 24% and 46%
- Total Cell Count [1, 6]: 124 and 103
- Population Apoptotic (%) [1, 7]: 57% and 33%
- Population Fragmented Nuclei (%) [1, 7]: 21% and 42%
- Population Healthy Nuclei (%) [1, 7]: 66% and 38%
- Population Hoechst High Intensity Objects (%) [1, 7]: 1% and 2%
- Population Membrane Permeable-Phenotype (%) [1, 7]: 0% and 8%
- Population Mitochondria Different-Phenotype (%) [1, 7]: 15% and 25%
- Population Mitotic Cells (%) [1, 7]: 42% and 66%
- Population Normal (%) [1, 7]: 98% and 97%
- Population Pyknosed Nuclei (%) [1, 7]: 12% and 19%
- Population Tubulin-Different-Phenotype (%) [1, 7]: 38% and 85%
- Total Cell Count [1, 7]: 168 and 126
- Population Apoptotic (%) [1, 8]: 50% and 47%
- Population Fragmented Nuclei (%) [1, 8]: 25% and 30%
- Population Healthy Nuclei (%) [1, 8]: 60% and 48%
- Population Hoechst High Intensity Objects (%) [1, 8]: 1% and 4%
- Population Membrane Permeable-Phenotype (%) [1, 8]: 1% and 4%
- Population Mitochondria Different-Phenotype (%) [1, 8]: 1% and 4%
- Population Mitotic Cells (%) [1, 8]: 50% and 52%
- Population Normal (%) [1, 8]: 98% and 95%
- Population Pyknosed Nuclei (%) [1, 8]: 13% and 20%
- Total Cell Count [1, 8]: 135 and 95
- Population Apoptotic (%) [1, 9]: 60% and 35%
- Population Fragmented Nuclei (%) [1, 9]: 25% and 45%
- Population Healthy Nuclei (%) [1, 9]: 65% and 40%
- Population Hoechst High Intensity Objects (%) [1, 9]: 2% and 1%
- Population Membrane Permeable-Phenotype (%) [1, 9]: 0% and 12%
- Population Mitochondria Different-Phenotype (%) [1, 9]: 13% and 18%
- Population Mitotic Cells (%) [1, 9]: 40% and 64%
- Population Normal (%) [1, 9]: 97% and 98%
- Population Pyknosed Nuclei (%) [1, 9]: 9% and 14%
- Population Tubulin-Different-Phenotype (%) [1, 9]: 35% and 89%
- Total Cell Count [1, 9]: 168 and 121
- Population Apoptotic (%) [2, 4]: 83% and 100%
- Population Fragmented Nuclei (%) [2, 4]: 20% and 12%
- Population Healthy Nuclei (%) [2, 4]: 65% and 82%
- Population Hoechst High Intensity Objects (%) [2, 4]: 3% and 0%
- Population Membrane Permeable-Phenotype (%) [2, 4]: 5%
- Population Mitochondria Different-Phenotype (%) [2, 4]: 1% and 5%
- Population Mitotic Cells (%) [2, 4]: 16% and 0%
- Population Normal (%) [2, 4]: 96% and 100%
- Population Pyknosed Nuclei (%) [2, 4]: 14% and 5%
- Population Tubulin-Different-Phenotype (%) [2, 4]: 2% and 3%
- Total Cell Count [2, 4]: 177 and 95
- Population Apoptotic (%) [2, 5]: 63% and 78%
- Population Fragmented Nuclei (%) [2, 5]: 21% and 9%
- Population Healthy Nuclei (%) [2, 5]: 56% and 79%
- Population Hoechst High Intensity Objects (%) [2, 5]: 4% and 2%
- Population Membrane Permeable-Phenotype (%) [2, 5]: 30% and 10%
- Population Mitochondria Different-Phenotype (%) [2, 5]: 12% and 16%
- Population Mitotic Cells (%) [2, 5]: 36% and 21%
- Population Normal (%) [2, 5]: 95% and 97%
- Population Pyknosed Nuclei (%) [2, 5]: 22% and 10%
- Total Cell Count [2, 5]: 222 and 135
- Population Apoptotic (%) [2, 6]: 81% and 83%
- Population Fragmented Nuclei (%) [2, 6]: 20% and 17%
- Population Healthy Nuclei (%) [2, 6]: 68% and 77%
- Population Hoechst High Intensity Objects (%) [2, 6]: 1% and 0%
- Population Membrane Permeable-Phenotype (%) [2, 6]: 2% and 4%
- Population Mitochondria Different-Phenotype (%) [2, 6]: 0% and 2%
- Population Mitotic Cells (%) [2, 6]: 18% and 16%
- Population Normal (%) [2, 6]: 98% and 100%
- Population Pyknosed Nuclei (%) [2, 6]: 10% and 4%
- Population Tubulin-Different-Phenotype (%) [2, 6]: 2% and 3%
- Total Cell Count [2, 6]: 219 and 121
- Population Apoptotic (%) [2, 7]: 76% and 100%
- Population Fragmented Nuclei (%) [2, 7]: 20% and 7%
- Population Healthy Nuclei (%) [2, 7]: 58% and 86%
- Population Hoechst High Intensity Objects (%) [2, 7]: 3% and 1%
- Population Membrane Permeable-Phenotype (%) [2, 7]: 22% and 9%
- Population Mitochondria Different-Phenotype (%) [2, 7]: 12%
- Population Mitotic Cells (%) [2, 7]: 24% and 0%
- Population Normal (%) [2, 7]: 96% and 98%
- Population Tubulin-Different-Phenotype (%) [2, 7]: 13% and 6%
- Total Cell Count [2, 7]: 245 and 156
- Population Apoptotic (%) [2, 8]: 94% and 100%
- Population Fragmented Nuclei (%) [2, 8]: 18% and 15%
- Population Healthy Nuclei (%) [2, 8]: 69% and 77%
- Population Hoechst High Intensity Objects (%) [2, 8]: 2%
- Population Membrane Permeable-Phenotype (%) [2, 8]: 6% and 2%
- Population Mitochondria Different-Phenotype (%) [2, 8]: 0% and 2%
- Population Mitotic Cells (%) [2, 8]: 5% and 0%
- Population Normal (%) [2, 8]: 97%
- Population Pyknosed Nuclei (%) [2, 8]: 11% and 6%
- Population Tubulin-Different-Phenotype (%) [2, 8]: 2%
- Total Cell Count [2, 8]: 352 and 181
- Population Apoptotic (%) [2, 9]: 90% and 96%
- Population Fragmented Nuclei (%) [2, 9]: 26% and 12%
- Population Healthy Nuclei (%) [2, 9]: 54% and 74%
- Population Hoechst High Intensity Objects (%) [2, 9]: 4% and 3%
- Population Membrane Permeable-Phenotype (%) [2, 9]: 20% and 11%
- Population Mitochondria Different-Phenotype (%) [2, 9]: 10% and 5%
- Population Mitotic Cells (%) [2, 9]: 9% and 3%
- Population Normal (%) [2, 9]: 95% and 96%
- Population Pyknosed Nuclei (%) [2, 9]: 19% and 12%
- Population Tubulin-Different-Phenotype (%) [2, 9]: 14% and 4%
- Total Cell Count [2, 9]: 296 and 218
- Population Apoptotic (%) [3, 4]: 39% and 46%
- Population Fragmented Nuclei (%) [3, 4]: 2% and 8%
- Population Healthy Nuclei (%) [3, 4]: 81% and 72%
- Population Hoechst High Intensity Objects (%) [3, 4]: 4% and 7%
- Population Membrane Permeable-Phenotype (%) [3, 4]: 0%
- Population Mitochondria Different-Phenotype (%) [3, 4]: 44% and 57%
- Population Mitotic Cells (%) [3, 4]: 60% and 53%
- Population Normal (%) [3, 4]: 95% and 92%
- Population Pyknosed Nuclei (%) [3, 4]: 15% and 18%
- Population Tubulin-Different-Phenotype (%) [3, 4]: 27% and 22%
- Total Cell Count [3, 4]: 326 and 356
- Population Apoptotic (%) [3, 5]: 65% and 67%
- Population Fragmented Nuclei (%) [3, 5]: 9% and 6%
- Population Healthy Nuclei (%) [3, 5]: 71% and 75%
- Population Hoechst High Intensity Objects (%) [3, 5]: 10%
- Population Membrane Permeable-Phenotype (%) [3, 5]: 0%
- Population Mitochondria Different-Phenotype (%) [3, 5]: 70% and 75%
- Population Mitotic Cells (%) [3, 5]: 34% and 32%
- Population Normal (%) [3, 5]: 89%
- Population Pyknosed Nuclei (%) [3, 5]: 18%
- Population Tubulin-Different-Phenotype (%) [3, 5]: 56% and 39%
- Total Cell Count [3, 5]: 279 and 345
- Population Apoptotic (%) [3, 6]: 37% and 45%
- Population Fragmented Nuclei (%) [3, 6]: 7%
- Population Healthy Nuclei (%) [3, 6]: 76% and 81%
- Population Hoechst High Intensity Objects (%) [3, 6]: 3% and 5%
- Population Membrane Permeable-Phenotype (%) [3, 6]: 0%
- Population Mitochondria Different-Phenotype (%) [3, 6]: 25% and 42%
- Population Mitotic Cells (%) [3, 6]: 62% and 54%
- Population Normal (%) [3, 6]: 97% and 94%
- Population Pyknosed Nuclei (%) [3, 6]: 15% and 11%
- Population Tubulin-Different-Phenotype (%) [3, 6]: 16% and 14%
- Total Cell Count [3, 6]: 400 and 421
- Population Apoptotic (%) [3, 7]: 54% and 51%
- Population Fragmented Nuclei (%) [3, 7]: 8% and 9%
- Population Healthy Nuclei (%) [3, 7]: 73% and 77%
- Population Hoechst High Intensity Objects (%) [3, 7]: 9% and 8%
- Population Membrane Permeable-Phenotype (%) [3, 7]: 0%
- Population Mitochondria Different-Phenotype (%) [3, 7]: 64% and 71%
- Population Mitotic Cells (%) [3, 7]: 45% and 48%
- Population Normal (%) [3, 7]: 90% and 91%
- Population Pyknosed Nuclei (%) [3, 7]: 17% and 12%
- Population Tubulin-Different-Phenotype (%) [3, 7]: 39% and 36%
- Total Cell Count [3, 7]: 346 and 393
- Population Apoptotic (%) [3, 8]: 43% and 24%
- Population Fragmented Nuclei (%) [3, 8]: 15% and 12%
- Population Healthy Nuclei (%) [3, 8]: 78% and 79%
- Population Hoechst High Intensity Objects (%) [3, 8]: 1% and 3%
- Population Membrane Permeable-Phenotype (%) [3, 8]: 0% and 1%
- Population Mitochondria Different-Phenotype (%) [3, 8]: 16% and 24%
- Population Mitotic Cells (%) [3, 8]: 56% and 75%
- Population Normal (%) [3, 8]: 98% and 96%
- Population Pyknosed Nuclei (%) [3, 8]: 6% and 8%
- Population Tubulin-Different-Phenotype (%) [3, 8]: 10% and 13%
- Total Cell Count [3, 8]: 663 and 681
- Population Apoptotic (%) [3, 9]: 60% and 52%
- Population Fragmented Nuclei (%) [3, 9]: 16% and 15%
- Population Healthy Nuclei (%) [3, 9]: 72% and 75%
- Population Hoechst High Intensity Objects (%) [3, 9]: 7% and 6%
- Population Membrane Permeable-Phenotype (%) [3, 9]: 0%
- Population Mitochondria Different-Phenotype (%) [3, 9]: 57% and 52%
- Population Mitotic Cells (%) [3, 9]: 39% and 47%
- Population Normal (%) [3, 9]: 92% and 93%
- Population Pyknosed Nuclei (%) [3, 9]: 11% and 8%
- Population Tubulin-Different-Phenotype (%) [3, 9]: 28% and 21%
- Total Cell Count [3, 9]: 416 and 530
